Active and inactive are the calls of the source. No cut-off for these calls is given here.
Assays:
U-87 MG [1] = assay: Up regulation of OSGIN1 gene expression in human U87MG cells at 16 uM incubated for 4 hrs followed by bromouridine addition during last 30 mins of incubation by TRIzol-reagent based Bru-Seq analysis relative to control; type: functional, U-87MG ATCC
Method in brief: (§1)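 U87MG cells exposed to compound or DMSO vehicle for 4 h, with 2 mM bromouridine added for the final 30 min. Total RNA isolated with TRIzol; Bru-labelled nascent RNA captured on anti-BrdU antibody-conjugated magnetic beads and sequenced. Transcript abundance expressed as RPKM relative to DMSO. Experiment performed once.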

U-87 MG [2] = assay: Down regulation of KIAA0040 gene expression in human U87MG cells at 16 uM incubated for 4 hrs followed by bromouridine addition during last 30 mins of incubation by TRIzol-reagent based Bru-Seq analysis relative to control; type: functional, U-87MG ATCC
U-87 MG [3] = assay: Down regulation of RAET1E gene expression in human U87MG cells at 16 uM incubated for 4 hrs followed by bromouridine addition during last 30 mins of incubation by TRIzol-reagent based Bru-Seq analysis relative to control; type: functional, U-87MG ATCC; method in brief: as §1
U-87 MG [4] = assay: Down regulation of RAD51 gene expression in human U87MG cells at 16 uM incubated for 4 hrs followed by bromouridine addition during last 30 mins of incubation by TRIzol-reagent based Bru-Seq analysis; type: functional, cell-based; details: U-87MG ATCC
Method in brief: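 Bru-seq in U87MG cells treated at 16 μM for 4 h; 2 mM bromouridine present during the last 30 min. TRIzol total RNA, then anti-BrdU bead capture of labelled RNA and sequencing. Readout is RPKM traces versus DMSO control. Performed once.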

U-87 MG [5] = assay: Down regulation of STRA6 gene expression in human U87MG cells at 16 uM incubated for 4 hrs followed by bromouridine addition during last 30 mins of incubation by TRIzol-reagent based Bru-Seq analysis relative to control; type: functional, U-87MG ATCC; method in brief: as §1
U-87 MG [6] = assay: Up regulation of EID3 gene expression in human U87MG cells at 16 uM incubated for 4 hrs followed by bromouridine addition during last 30 mins of incubation by TRIzol-reagent based Bru-Seq analysis relative to control; type: functional, U-87MG ATCC; method in brief: as §1
U-87 MG [7] = assay: Down regulation of LRRN3 gene expression in human U87MG cells at 16 uM incubated for 4 hrs followed by bromouridine addition during last 30 mins of incubation by TRIzol-reagent based Bru-Seq analysis relative to control; type: functional, U-87MG ATCC; method in brief: as §1
U-87 MG [8] = assay: Down regulation of CTGF gene expression in human U87MG cells at 16 uM incubated for 4 hrs followed by bromouridine addition during last 30 mins of incubation by TRIzol-reagent based Bru-Seq analysis relative to control; type: functional, U-87MG ATCC
U-87 MG [9] = assay: Up regulation of TXNRD1 gene expression in human U87MG cells at 16 uM incubated for 4 hrs followed by bromouridine addition during last 30 mins of incubation by TRIzol-reagent based Bru-Seq analysis relative to control; type: functional, U-87MG ATCC
A 172 [10] = assay: Induction of morphological changes in human A172 cells assessed as formation of lipid vesicles around nucleus at 17 uM measured after 48 hrs by Giemsa-staining based microscopic analysis; type: functional, cell-based
U-87 MG [11] = assay: Down regulation of cleaved MMP2 expression in human U87MG cells at 10 uM measured after 24 hrs by Western blot analysis; type: functional, cell-based; details: U-87MG ATCC
A 172 [12] = assay: Induction of morphological changes in human A172 cells assessed as vesicle formation at 11 uM measured after 48 hrs by Giemsa-staining based microscopic analysis; type: functional, cell-based
U-87 MG [13] = assay: Up regulation of CTH gene expression in human U87MG cells at 10 uM incubated for 4 hrs followed by bromouridine addition during last 30 mins of incubation by TRIzol-reagent based Bru-Seq analysis relative to control; type: functional, U-87MG ATCC; method in brief: as §1
U-87 MG [14] = assay: Down regulation of CCNA2 gene expression in human U87MG cells at 10 uM incubated for 4 hrs followed by bromouridine addition during last 30 mins of incubation by TRIzol-reagent based Bru-Seq analysis relative to control; type: functional, U-87MG ATCC
U-87 MG [15] = assay: Up regulation of NMRAL2P gene expression in human U87MG cells at 10 uM incubated for 4 hrs followed by bromouridine addition during last 30 mins of incubation by TRIzol-reagent based Bru-Seq analysis relative to control; type: functional, U-87MG ATCC
Method in brief: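 Nascent transcription (Bru-seq) in U87MG cells: treatment at 10 μM for 4 h, with 2 mM bromouridine added for the final 30 min. Total RNA isolated with TRIzol; Bru-labelled RNA captured using anti-BrdU antibody on magnetic beads, then sequenced. Transcript traces reported as RPKM compared with DMSO-treated cells. Single experiment.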

U-87 MG [16] = assay: Up regulation of ALOXE3 gene expression in human U87MG cells at 10 uM incubated for 4 hrs followed by bromouridine addition during last 30 mins of incubation by TRIzol-reagent based Bru-Seq analysis relative to control; type: functional, U-87MG ATCC; method in brief: as §1
U-87 MG [17] = assay: Down regulation of LYPD6 gene expression in human U87MG cells at 10 uM incubated for 4 hrs followed by bromouridine addition during last 30 mins of incubation by TRIzol-reagent based Bru-Seq analysis relative to control; type: functional, U-87MG ATCC
U-87 MG [18] = assay: Down regulation of KCTD4 gene expression in human U87MG cells at 10 uM incubated for 4 hrs followed by bromouridine addition during last 30 mins of incubation by TRIzol-reagent based Bru-Seq analysis relative to control; type: functional, U-87MG ATCC
U-87 MG [19] = assay: Down regulation of CTHRC1 gene expression in human U87MG cells at 10 uM incubated for 4 hrs followed by bromouridine addition during last 30 mins of incubation by TRIzol-reagent based Bru-Seq analysis relative to control; type: functional, U-87MG ATCC
U-87 MG [20] = assay: Up regulation of HSPA6 gene expression in human U87MG cells at 10 uM incubated for 4 hrs followed by bromouridine addition during last 30 mins of incubation by TRIzol-reagent based Bru-Seq analysis relative to control; type: functional, U-87MG ATCC; method in brief: as §1
U-87 MG [21] = assay: Down regulation of BBS10 gene expression in human U87MG cells at 10 uM incubated for 4 hrs followed by bromouridine addition during last 30 mins of incubation by TRIzol-reagent based Bru-Seq analysis relative to control; type: functional, U-87MG ATCC
A 172 [22] = assay: Antimigratory activity against human A172 cells at 10 uM measured after 4 hrs by Giemsa staining based transwell migration assay; type: functional, cell-based
Method in brief: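 A172 cells (1 x 10^5) were treated with compound and seeded into inserts with 8.0 μm PET membrane in serum-free medium. DMEM with 10% FBS was in the lower well; wells without FBS served as control. After 4 h, migrated cells were Giemsa-stained and imaged at 10X, 5 fields per well.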

U-87 MG [23] = assay: Up regulation of HSPH1 gene expression in human U87MG cells at 10 uM incubated for 4 hrs followed by bromouridine addition during last 30 mins of incubation by TRIzol-reagent based Bru-Seq analysis relative to control; type: functional, U-87MG ATCC; method in brief: as §1
U-87 MG [24] = assay: Down regulation of DUT gene expression in human U87MG cells at 10 uM incubated for 4 hrs followed by bromouridine addition during last 30 mins of incubation by TRIzol-reagent based Bru-Seq analysis relative to control; type: functional, U-87MG ATCC
U-87 MG [25] = assay: Up regulation of PSAT1 gene expression in human U87MG cells at 10 uM incubated for 4 hrs followed by bromouridine addition during last 30 mins of incubation by TRIzol-reagent based Bru-Seq analysis relative to control; type: functional, U-87MG ATCC; method in brief: as §1

SMILES: COC(=O)c1cccc(/C=C/C(=O)c2cccc(O)c2)c1
- fold change (FC) (U-87 MG [1]): 5.4
- fold change (FC) (U-87 MG [2]): 2.6
- fold change (FC) (U-87 MG [3]): 3.4
- Activity (U-87 MG [4]): Active
- fold change (FC) (U-87 MG [5]): 4
- fold change (FC) (U-87 MG [6]): 4.8
- fold change (FC) (U-87 MG [7]): 3.6
- fold change (FC) (U-87 MG [8]): 3.1
- fold change (FC) (U-87 MG [9]): 5.4

SMILES: N#Cc1cccc(/C=C/C(=O)c2ccc(O)cc2)c1
- Activity (A 172 [10]): Active

SMILES: O=C(/C=C/c1ccc(-c2cccnc2)cc1)c1cccc(O)c1
- Activity (U-87 MG [11]): Active

SMILES: CCCCCN(CCCCC)S(=O)(=O)c1ccc(C(=O)/C=C/c2cccc(O)c2)cc1
- Activity (A 172 [12]): Active

SMILES: CCCCCN(CCCCC)S(=O)(=O)c1ccc(C(=O)/C=C/c2cccc(C#N)c2)cc1
- fold change (FC) (U-87 MG [13]): 17.7
- fold change (FC) (U-87 MG [14]): 2.3
- log2FC (U-87 MG [15]): 2.72
- fold change (FC) (U-87 MG [16]): 17
- fold change (FC) (U-87 MG [17]): 3.1
- fold change (FC) (U-87 MG [18]): 2.8
- fold change (FC) (U-87 MG [19]): 2.4
- fold change (FC) (U-87 MG [20]): 464.7
- fold change (FC) (U-87 MG [21]): 2.3
- Activity (A 172 [22]): Active
- fold change (FC) (U-87 MG [23]): 20
- fold change (FC) (U-87 MG [24]): 2.3
- fold change (FC) (U-87 MG [25]): 11.7
